Laboratory results from PubChem BioAssay AID504347 (Broad Institute, 2011).
Activity calls are given as the source filed them.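 The calls were made as follows: active = fitted curve climbs past 10% caspase activation, relative to the positive control, at or below the top valid tested dose; inactive = the rest, including activity in the opposite direction.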

Legend:
[1] = tested on: MEF A1-2A-BIM cells, caspase-3/7 luminescence; test: A1 inhibitor-induced caspase activation in BIM-primed MEFs, dose response, cell-based, MEF A1-2A-BIM, luminescence, dry powder, set 4 (AID 504347)
How it was run: (§1)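 Evaluation: caspase activation from luminescence rise; Material: mouse embryonic fibroblasts co-expressing A1-2A-BIM construct; Input: 2500 cells per well; Technique: luminescence with DEVD-luciferin caspase-3/7 reagent, reduced-crosstalk aperture for some reads; Times: 3 h compound at 37 °C, 1 h reagent at RT; Medium: RPMI-1640, 10% FBS.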

[2] = as above; settings: MEF A1-2A-BIM cells, caspase-3/7 luminescence; at 35 µM (top of the series)
How it was run: as §1

| Compound | AC10 [1] [µM] | caspase activation [2] |
| --- | --- | --- |
| Cn1c(=O)c([N+](=O)[O-])c(Cl)c2ccccc21 | 0.96 | – |
| O=C(COc1ccc(Cl)cc1Cl)NNc1nc(N2CCOCC2)nc(N2CCOCC2)n1 | 28.5 | – |
| CCn1c(=O)c([N+](=O)[O-])c(Sc2ccc(C)cc2)c2ccccc21 | 15 | – |
| Cc1ccc(Sc2c(Sc3ccc(C)cc3)c3ccccc3n(C)c2=O)cc1 | – | -0.138% (inactive) |
| Cn1c(=O)c([N+](=O)[O-])c(-n2cnc3ccccc32)c2ccccc21 | 8.18 | – |
| COCCn1c(=O)c([N+](=O)[O-])c(Sc2ccc(C)cc2)c2ccccc21 | 6.43 | – |
| COCCn1c(=O)c(Sc2ccc(C)cc2)c(Sc2ccc(C)cc2)c2ccccc21 | 20.2 | – |
| Cc1ccc(Sc2c([N+](=O)[O-])c(=O)n(Cc3ccccc3)c3ccccc23)cc1 | 17.8 | – |
| COc1ccc(CCNc2nc(N3CCOCC3)nc(N3CCOCC3)n2)cc1OC | – | 4.68% (inactive) |
| O=c1[nH]c2ccccc2c(Cl)c1[N+](=O)[O-] | 2.8 | – |
| O=c1c([N+](=O)[O-])c(Cl)c2ccccc2n1Cc1ccccc1 | 2.53 | – |
| C/C(=N\Nc1nc(N2CCCCC2)nc(N2CCCCC2)n1)c1ccc(F)cc1 | – | 0.602% (inactive) |
